The target in assay [1] is T1, Muscarinic acetylcholine receptor M1 (Homo sapiens) (UniProt P11229).
T1 sequence (whole entry): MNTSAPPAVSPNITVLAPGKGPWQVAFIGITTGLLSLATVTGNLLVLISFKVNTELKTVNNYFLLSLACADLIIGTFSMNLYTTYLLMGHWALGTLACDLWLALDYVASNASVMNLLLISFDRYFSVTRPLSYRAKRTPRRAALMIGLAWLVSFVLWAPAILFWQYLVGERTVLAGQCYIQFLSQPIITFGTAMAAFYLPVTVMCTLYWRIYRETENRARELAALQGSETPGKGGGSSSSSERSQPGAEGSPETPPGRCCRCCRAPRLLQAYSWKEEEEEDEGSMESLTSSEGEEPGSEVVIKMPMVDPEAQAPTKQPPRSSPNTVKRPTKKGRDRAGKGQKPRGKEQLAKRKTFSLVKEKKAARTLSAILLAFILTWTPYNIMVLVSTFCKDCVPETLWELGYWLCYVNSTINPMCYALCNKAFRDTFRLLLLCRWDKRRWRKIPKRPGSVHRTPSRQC
Kind of assay: Affinity for human M1 cloned muscarinic receptor subtype expressed in CHO-K1 cells at a concentration of 10 uM. Type of assay: cell-based.

The target in assay [2] is T2, Muscarinic acetylcholine receptor M3 (Homo sapiens, UniProt P20309). Kind of assay: Affinity for human M3 cloned muscarinic receptor subtype expressed in CHO-K1 cells at a concentration of 10 uM. The format is cell-based.
Target sequence in this assay (P20309 whole entry, looked up): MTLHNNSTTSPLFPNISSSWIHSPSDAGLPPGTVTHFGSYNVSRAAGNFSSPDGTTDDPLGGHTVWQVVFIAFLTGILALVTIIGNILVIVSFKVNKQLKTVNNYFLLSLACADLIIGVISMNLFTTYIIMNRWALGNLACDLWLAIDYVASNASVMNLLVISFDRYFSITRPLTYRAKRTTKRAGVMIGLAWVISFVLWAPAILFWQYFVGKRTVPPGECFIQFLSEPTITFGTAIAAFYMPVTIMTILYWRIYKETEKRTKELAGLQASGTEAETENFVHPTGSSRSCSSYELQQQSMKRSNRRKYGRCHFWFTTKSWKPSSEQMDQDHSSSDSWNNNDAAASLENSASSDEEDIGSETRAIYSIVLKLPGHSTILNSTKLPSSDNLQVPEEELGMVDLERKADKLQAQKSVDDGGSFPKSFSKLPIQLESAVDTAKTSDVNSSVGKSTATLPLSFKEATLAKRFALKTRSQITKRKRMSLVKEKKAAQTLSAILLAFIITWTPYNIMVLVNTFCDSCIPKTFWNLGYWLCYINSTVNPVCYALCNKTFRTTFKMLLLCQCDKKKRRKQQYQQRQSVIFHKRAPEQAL
The target of assay [3] is T3, Muscarinic acetylcholine receptor M4 (Homo sapiens) (UniProt P08173).
T3 sequence (whole entry): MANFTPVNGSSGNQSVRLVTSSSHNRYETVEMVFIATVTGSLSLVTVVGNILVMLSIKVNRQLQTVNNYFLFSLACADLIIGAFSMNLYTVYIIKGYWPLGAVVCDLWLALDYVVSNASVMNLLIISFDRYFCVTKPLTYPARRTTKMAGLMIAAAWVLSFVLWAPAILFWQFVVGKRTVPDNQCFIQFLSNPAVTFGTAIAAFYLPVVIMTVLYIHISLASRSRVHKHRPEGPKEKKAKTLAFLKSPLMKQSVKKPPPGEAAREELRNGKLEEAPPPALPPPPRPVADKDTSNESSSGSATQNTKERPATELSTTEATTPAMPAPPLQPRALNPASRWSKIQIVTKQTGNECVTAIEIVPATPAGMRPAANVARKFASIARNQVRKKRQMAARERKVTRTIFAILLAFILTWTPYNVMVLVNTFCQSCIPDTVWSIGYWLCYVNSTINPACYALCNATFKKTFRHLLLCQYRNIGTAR
Kind of assay: Affinity for human M4 cloned muscarinic receptor subtype expressed in CHO-K1 cells at a concentration of 10 uM. Type of assay: cell-based.

For assay [4], the target named is T4, Muscarinic acetylcholine receptor M5 (Homo sapiens) (UniProt P08912).
T4 sequence (whole entry): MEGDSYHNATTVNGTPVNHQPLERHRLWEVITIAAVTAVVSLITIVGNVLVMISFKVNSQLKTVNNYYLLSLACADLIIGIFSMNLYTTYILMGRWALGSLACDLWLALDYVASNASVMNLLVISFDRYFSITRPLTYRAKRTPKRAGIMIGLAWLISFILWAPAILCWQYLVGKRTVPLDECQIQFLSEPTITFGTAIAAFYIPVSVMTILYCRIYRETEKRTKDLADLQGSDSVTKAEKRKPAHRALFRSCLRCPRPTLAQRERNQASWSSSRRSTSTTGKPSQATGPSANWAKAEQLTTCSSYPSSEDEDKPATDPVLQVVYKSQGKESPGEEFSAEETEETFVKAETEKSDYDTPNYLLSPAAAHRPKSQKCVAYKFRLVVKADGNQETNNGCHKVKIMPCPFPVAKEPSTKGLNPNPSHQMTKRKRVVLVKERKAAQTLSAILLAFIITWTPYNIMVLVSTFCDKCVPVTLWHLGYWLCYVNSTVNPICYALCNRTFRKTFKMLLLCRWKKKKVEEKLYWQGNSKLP
Kind of assay: Affinity for human muscarinic acetylcholine receptor M5 subtype expressed in CHO-K1 cells at a concentration of 10 uM. Type of assay: cell-based.

The target of assay [5] is T5, Muscarinic acetylcholine receptor M2 (Homo sapiens) (UniProt P08172).
T5 sequence (whole entry): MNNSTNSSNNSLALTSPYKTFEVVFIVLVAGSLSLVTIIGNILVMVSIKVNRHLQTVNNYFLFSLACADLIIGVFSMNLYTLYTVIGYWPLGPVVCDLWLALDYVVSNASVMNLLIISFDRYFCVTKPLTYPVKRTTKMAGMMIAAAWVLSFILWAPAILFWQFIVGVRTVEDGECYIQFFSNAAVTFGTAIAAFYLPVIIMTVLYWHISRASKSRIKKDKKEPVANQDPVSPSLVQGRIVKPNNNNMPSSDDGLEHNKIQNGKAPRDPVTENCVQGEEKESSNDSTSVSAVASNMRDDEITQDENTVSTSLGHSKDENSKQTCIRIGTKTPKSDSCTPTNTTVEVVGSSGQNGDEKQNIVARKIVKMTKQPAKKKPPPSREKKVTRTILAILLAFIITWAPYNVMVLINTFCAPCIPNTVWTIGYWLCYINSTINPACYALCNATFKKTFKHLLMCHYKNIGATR
Kind of assay: Affinity for human muscarinic acetylcholine receptor M2 expressed in CHO-K1 cells at a concentration of 10 uM. Type of assay: cell-based.

For assay [6], the species on record is Cavia porcellus. Put plainly: Inotropic responses, induced by the compound in electrically paced (Hz) guinea pig left atria. Type of assay: functional. In a few lines: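 Left atria from guinea pig were electrically driven at 1 Hz, and negative inotropic effect was recorded. Cumulative concentration–response curves were run, with arecaidine propargyl ester (APE) as the muscarinic agonist reference. EC50 came from nonlinear regression curve fitting as the mean ± SE of at least four independent experiments.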

The species entered for assay [7] is Cavia porcellus. Put plainly: Inotropic response relative to APE (APE = 100) in electrically paced (Hz) guinea pig left atria. The format is functional.
Assay [8] has as its target T2, Muscarinic acetylcholine receptor M3. Kind of assay: Affinity for human M3 cloned muscarinic receptor subtype expressed in CHO-K1 cells. The format is cell-based. In short, it runs like this: (§1)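 Radioligand displacement of [³H]NMS in CHO-K1 cells expressing human cloned muscarinic M1–M5 receptors. IC50 values were converted to Ki with the Cheng–Prusoff equation. Results are means ± SE of two to three experiments, each run in triplicate.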
Target sequence in this assay (P20309 whole entry): as the sequence (P20309 whole entry, looked up) above

The target of assay [9] is T6, Muscarinic acetylcholine receptor M2 (Homo sapiens, UniProt P08172).
T6 sequence (P08172 whole entry): T5 sequence (whole entry)
Put plainly: biochemical.

For assay [10], the target named is T7, Muscarinic acetylcholine receptor M4 (Homo sapiens, UniProt P08173).
T7 sequence (P08173 whole entry): T3 sequence (whole entry)
Put plainly: Affinity for human M4 cloned muscarinic receptor subtype expressed in CHO-K1 cells. Type of assay: cell-based. In a few lines:
as §1

Assay [11] concerns the target T8, Muscarinic acetylcholine receptor M1 (Homo sapiens, UniProt P11229).
T8 sequence (P11229 whole entry): T1 sequence (whole entry)
Put plainly: Affinity for human M1 cloned muscarinic receptor subtype expressed in CHO-K1 cells. Type of assay: cell-based. In short, it runs like this: as §1

Assay [12] deals with T9, Muscarinic acetylcholine receptor M5 (Homo sapiens, UniProt P08912).
T9 sequence (P08912 whole entry): T4 sequence (whole entry)
Kind of assay: Affinity for human muscarinic acetylcholine receptor M5 subtype expressed in CHO-K1 cells. The format is cell-based. In a few lines: as §1

For assay [13], the species on record is Cavia porcellus. Put plainly: Antagonist affinity, in electrically paced (1 Hz) guinea pig left atria using N-dodecyl lysine amide as agonist.
Assay [14] is filed under the species Cavia porcellus. Kind of assay: Antagonist affinity, in electrically paced (1 Hz) guinea pig left atria using the APE as agonist. Type of assay: functional. In short, it runs like this:
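Driven guinea pig left atria paced at 1 Hz, with cumulative agonist concentration–response curves. Each antagonist was tested at one concentration, 0.1 µM, incubated 1 h. pK_B was calculated from the dose ratio as −log{[antagonist]/(DR−1)}. Mean ± SE of four experiments.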

Assay [15] is filed under the species Cavia porcellus. Kind of assay: Antagonist affinity, in electrically paced (1 Hz) guinea pig left atria using 1'-[8-(1-(2-methoxy -benzyl)-[4,4']bipiperidinyl)-octyl]-1-(2-methoxy-benzyl)-[4,4']biiperidinyl as agonist. The format is functional. In a few lines: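 Driven guinea pig left atria paced at 1 Hz. Each antagonist was tested at one concentration, 0.1 µM, incubated 1 h. One tissue received the antagonist and a second untreated tissue served as control, each giving a cumulative agonist concentration–response curve. pK_B = −log{[antagonist]/(DR−1)}. Mean ± SE of four experiments.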

In assay [16] the target is T6, Muscarinic acetylcholine receptor M2. Put plainly: Binding affinity against muscarinic acetylcholine receptor M2.

In general, EC50 refers to the concentration giving half of the maximal effect. Low readings indicate higher potency in that assay, high ones lower potency in that assay. Regarding `COc1ccccc1CN1CCC(C2CCN(C)CC2)CC1`, the Reduction in [1] stood at 17%; in assay [2], 12%; in assay [3] it was 25%; in [4] it was 25%; in assay [5] it was 35%. Also, the EC50 in the assay filed under Cavia porcellus [6] is 0.603 nM. The compound also had a Relative efficacy in the assay listed under Cavia porcellus [7] of 70.
Compound `C#CCOC(=O)C1=CCCN(C)C1` [ARECAIDINE PROPARGYL ESTER] had an EC50 in the assay filed under Cavia porcellus [6] of 7.08 nM. In the assay listed under Cavia porcellus [7], this compound gave a Relative efficacy of 100.
The Ki is the equilibrium dissociation constant of an inhibitor or competing ligand from its target. The low end stands for higher affinity, the high end for lower affinity. With `COc1ccccc1CN1CCC(C2CCN(C(=O)CCCCCCC(=O)N3CCC(C4CCN(Cc5ccccc5OC)CC4)CC3)CC2)CC1` [PIPERTRAMINE AMIDE], the Ki is 97.2 nM in assay [8]; 9.2 nM in [9]; 16.6 nM in [10]; 108 nM in [11]; 183 nM in [12]. This compound also gave an EC50 in the assay listed under Cavia porcellus [6] of 0.398 nM. For the same compound, in the assay listed under Cavia porcellus [7], the Relative efficacy was 85.
Regarding `COc1ccccc1CN1CCC(C2CCN(C(C)=O)CC2)CC1`, the EC50 in the assay listed under Cavia porcellus [6] was 1.29 nM. The compound also showed a Relative efficacy in the assay listed under Cavia porcellus [7] of 79.
Regarding `CCCCCCCCCCCCNC(CCCCN)C(N)=O` (configuration not stated), the Reduction is 17% in [1]; 17% in assay [2]; 0% in assay [3]; 24% in assay [4]; 13% in assay [5]. The EC50 in the assay filed under Cavia porcellus [6] was 0.339 nM. This compound also had a Relative efficacy in the assay filed under Cavia porcellus [7] of 82.
One may read the pKB as the KB on a negative log10 scale, so that one unit is a factor of ten. Consider `CN1[C@@H]2CC[C@H]1C[C@@H](OC(=O)C(CO)c1ccccc1)C2` (some centres not stated) [ATROPINE], for which the pKB in the assay filed under Cavia porcellus [13] is 7.45; in the assay filed under Cavia porcellus [14], 9.15; in the assay filed under Cavia porcellus [15], 7.18.
As for `COc1ccccc1CN1CCC(C2CCNCC2)CC1`, the Reduction came to 22% in [1]; 12% in assay [2]; 28% in assay [3]; 29% in [4]; 49% in assay [5]. This compound showed an EC50 in the assay listed under Cavia porcellus [6] of 0.525 nM. The compound also came in with a Relative efficacy in the assay filed under Cavia porcellus [7] of 75.
With `COc1ccccc1CN1CCC(C2CCN(CCCCCCCCN3CCC(C4CCN(Cc5ccccc5OC)CC4)CC3)CC2)CC1` [PIPERTRAMINE], the Ki is 422 nM in assay [8]; 8.6 nM in assay [16]; 15.3 nM in [10]; 19.8 nM in [11]; 105 nM in assay [12]. In the assay filed under Cavia porcellus [6], it took 0.224 nM to reach a half-maximal effect (EC50). Further, in the assay listed under Cavia porcellus [7], the Relative efficacy is listed as 84.
